We go through 16 compounds from ChEMBL document CHEMBL3596156, “Synthesis and bioevaluation of heterocyclic derivatives of Cleistanthin-A” (Bioorg Med Chem, 2015).

Calls of active or inactive are those of the source. The rule behind the calls is not given here. Some results are limits rather than exact numbers.

For one experiment, the system named is A549. Briefly: Cytotoxicity against human A549 cells assessed as inhibition of cell proliferation after 72 hrs by MTT assay. As to conditions: A549, 72 h. It is filed as functional, cell-based. In a few lines:
(§1)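 MTT antiproliferation screen across HCT-116, HepG2, A549 and HeLa tumour lines, with WRL-68 normal cells run in parallel.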

Experiment [1] has as its system HepG2. Briefly: Cytotoxicity against human HepG2 cells assessed as inhibition of cell proliferation after 72 hrs by MTT assay. To be noted: HepG2, 72 h. It is filed as functional, cell-based. The procedure, abridged:
as §1
(Formazan colour is commonly taken as a measure of viable cells.)

Another experiment relates to HeLa. Nature of the experiment: Cytotoxicity against human HeLa cells assessed as inhibition of cell proliferation after 72 hrs by MTT assay. It is filed as functional, cell-based. In a few lines:
as §1

In another experiment the test system is HCT-116. Nature of the experiment: Cytotoxicity against human HCT116 cells assessed as inhibition of cell proliferation after 72 hrs by MTT assay. It is filed as functional, cell-based. To be noted: HCT-116, 72 h. In a few lines:
as §1

A further experiment has as its system WRL68. Briefly: Cytotoxicity against human WRL68 cells assessed as inhibition of cell proliferation after 72 hrs by MTT assay. It is filed as cell-based. As to conditions: WRL68, 72 h. The procedure, abridged:
as §1

In experiment [2] the test system is HepG2. Briefly: Inhibition of V-ATPase in human HepG2 cells assessed as release of phosphate at 60 nM after 48 hrs by colorimetric assay relative to control; values are per cent of control.
In experiment [3] the test system is HepG2. Briefly: Inhibition of V-ATPase in human HepG2 cells assessed as release of phosphate at 30 nM after 48 hrs by colorimetric assay relative to control; values are per cent of control.
Experiment [4] has as its system HepG2. Briefly: Cytotoxicity against human HepG2 cells assessed as inhibition of cell viability at 15 to 60 nM after 24 to 72 hrs by MTT assay. It is filed as functional, cell-based. In a few lines: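 HepG2 cells exposed to 0, 15, 30 or 60 nM for 24, 48 and 72 h; viability read by MTT.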
In experiment [5] the test system is HepG2. Briefly: Inhibition of V-ATPase in human HepG2 cells assessed as decrease in lysosomal pH at 60 nM after 48 hrs by LysoTracker Red staining-based confocal microscopic analysis relative to control. It is filed as cell-based. The procedure, abridged: (§2)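 HepG2 cells stained with LysoTracker Red (pH-sensitive dye), then loaded sequentially with the agent. Test concentrations were 0, 15, 30 or 60 nM; diphyllin was used at 1 µM as positive control. Cells were exposed for 48 h, and lysosomal acidity was judged by red fluorescence on confocal microscopy versus untreated cells.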

For experiment [6], the system named is HepG2. Briefly: Inhibition of V-ATPase in human HepG2 cells assessed as decrease in cytosolic pH at 15 to 60 nM after 24 to 48 hrs by BCECF-AM probe-based spectrofluorophotometric analysis. It is filed as cell-based.
Experiment [7] deals with HepG2. Briefly: Inhibition of V-ATPase in human HepG2 cells assessed as release of phosphate at 15 to 60 nM after 48 hrs by colorimetric assay. It is filed as cell-based. In a few lines: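 HepG2 cells treated 48 h with 0, 15, 30 or 60 nM, diphyllin as positive control. V-ATPase activity then measured using a commercial V-ATPase activity assay kit.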
For experiment [8], the system named is HepG2. Nature of the experiment: Inhibition of V-ATPase in human HepG2 cells assessed as decrease in lysosomal pH at 1 uM after 48 hrs by LysoTracker Red staining-based confocal microscopic analysis relative to control. It is filed as cell-based. The procedure, abridged:
as §2

Broadly, the IC50 is the point on the concentration scale where inhibition reaches its midpoint. `COc1cc2c(O[C@@H]3OC[C@@H](OC)[C@H](OC)[C@H]3OCCCCCCCN3CCOCC3)c3c(c(-c4ccc5c(c4)OCO5)c2cc1OC)C(=O)OC3`: the half-inhibitory concentration (IC50) was 23 nM in the experiment with A549; 43 nM with HepG2 [1]; 28 nM with HeLa; 28 nM in the experiment on HCT-116; > 200 nM with WRL68.

Turning to `COc1cc2c(O[C@@H]3OC[C@@H](OC)[C@H](OC)[C@H]3OCCCCCCCCN3CCOCC3)c3c(c(-c4ccc5c(c4)OCO5)c2cc1OC)C(=O)OC3`, the half-inhibitory concentration (IC50) in the experiment on A549 was 26 nM; in the experiment with HepG2 [1], 26 nM; in the experiment with HeLa, 45 nM; in the experiment on HCT-116 it was 25 nM; with WRL68 it was > 200 nM.

`COc1cc2c(O[C@@H]3OC[C@@H](OC)[C@H](OC)[C@H]3OCCCCCCN3CCN(C)CC3)c3c(c(-c4ccc5c(c4)OCO5)c2cc1OC)C(=O)OC3`: the IC50 is 36 nM in the experiment on A549; 39 nM in the experiment on HepG2 [1]; 32 nM in the experiment with HeLa; 32 nM in the experiment with HCT-116; > 200 nM in the experiment with WRL68.

For `COc1cc2c(O[C@@H]3OC[C@@H](OC)[C@H](OC)[C@H]3OCCCCCCN3CCOCC3)c3c(c(-c4ccc5c(c4)OCO5)c2cc1OC)C(=O)OC3`, the level, % of control with HepG2 [2] worked out at 56%; in the experiment with HepG2 [3], 62%. The half-inhibitory concentration (IC50) is 26 nM in the experiment with A549; 30 nM in the experiment with HepG2 [1]; 20 nM in the experiment on HeLa; 21 nM in the experiment on HCT-116; > 200 nM with WRL68. Besides, the inhibition result with HepG2 [4], in the experiment on HepG2 [5] and with HepG2 [6] was “Active” each time.

As to `COc1cc2c(O[C@@H]3OC[C@@H](OC)[C@H](OC)[C@H]3OCCCCCCCN3CCN(C)CC3)c3c(c(-c4ccc5c(c4)OCO5)c2cc1OC)C(=O)OC3`, the IC50 in the experiment with A549 was 23 nM; in the experiment with HepG2 [1], 41 nM; in the experiment with HeLa, 51 nM; in the experiment with HCT-116 it was 27 nM; in the experiment with WRL68 it was > 200 nM.

As for `COc1cc2c(O[C@@H]3OC[C@@H](OC)[C@H](OC)[C@H]3OCCCCCCCCN3CCCCC3)c3c(c(-c4ccc5c(c4)OCO5)c2cc1OC)C(=O)OC3`, the half-inhibitory concentration (IC50) in the experiment with A549 is > 200 nM; in the experiment with HepG2 [1], 52 nM; in the experiment with HeLa, > 200 nM; in the experiment on HCT-116, 15 nM; in the experiment with WRL68 it was > 200 nM.

For `COc1cc2c(O[C@@H]3OC[C@@H](OC)[C@H](OC)[C@H]3OCCCCCCCCN3CCC(O)CC3)c3c(c(-c4ccc5c(c4)OCO5)c2cc1OC)C(=O)OC3`, the half-maximal inhibitory concentration (IC50) with A549 is 26 nM; in the experiment with HepG2 [1], > 200 nM; in the experiment on HeLa, 100 nM; in the experiment on HCT-116, 12 nM; in the experiment with WRL68, > 200 nM.

For the compound `COc1cc2c(O[C@@H]3OC[C@@H](OC)[C@H](OC)[C@H]3OCCCCCCN3CCC(O)CC3)c3c(c(-c4ccc5c(c4)OCO5)c2cc1OC)C(=O)OC3`, the IC50 in the experiment with A549 is 23 nM; with HepG2 [1], 30 nM; in the experiment with HeLa, 32 nM; with HCT-116 it was 22 nM; with WRL68, > 200 nM.

Turning to `COc1cc2c(O)c3c(c(-c4ccc5c(c4)OCO5)c2cc1OC)C(=O)OC3`, the inhibition entry in the experiment on HepG2 [7] and in the experiment on HepG2 [8] was “Active” throughout.

Turning to `COc1cc2c(O[C@@H]3OC[C@@H](OC)[C@H](OC)[C@H]3O)c3c(c(-c4ccc5c(c4)OCO5)c2cc1OC)C(=O)OC3` [CLEISTANTHIN], the IC50 in the experiment with A549 was 4 nM; in the experiment with HepG2 [1], 8 nM; in the experiment with HeLa it was 19 nM; in the experiment with HCT-116 it was 1 nM; in the experiment on WRL68, > 200 nM.

Take `COc1cc2c(O[C@@H]3OC[C@@H](OC)[C@H](OC)[C@H]3OCCCCCCCCN3CCN(C)CC3)c3c(c(-c4ccc5c(c4)OCO5)c2cc1OC)C(=O)OC3`: the IC50 in the experiment on A549 is 25 nM; in the experiment with HepG2 [1], 39 nM; with HeLa, 91 nM; with HCT-116, 11 nM; in the experiment on WRL68 it was > 200 nM.

Take `COc1cc2c(O[C@@H]3OC[C@@H](OC)[C@H](OC)[C@H]3OCCCCCCCN3CCN(CCO)CC3)c3c(c(-c4ccc5c(c4)OCO5)c2cc1OC)C(=O)OC3`: the IC50 with A549 is > 200 nM; with HepG2 [1] it was > 200 nM; in the experiment with HeLa it was > 200 nM; in the experiment with HCT-116 it was 29 nM; in the experiment with WRL68 it was > 200 nM.

For the compound `COc1cc2c(O[C@@H]3OC[C@@H](OC)[C@H](OC)[C@H]3OCCCCCCN3CCCCC3)c3c(c(-c4ccc5c(c4)OCO5)c2cc1OC)C(=O)OC3`, the half-maximal inhibitory concentration (IC50) in the experiment with A549 is 26 nM; in the experiment with HepG2 [1], 34 nM; in the experiment with HeLa, 36 nM; in the experiment with HCT-116, 23 nM; in the experiment on WRL68, > 200 nM.

Take `COc1cc2c(O[C@@H]3OC[C@@H](OC)[C@H](OC)[C@H]3OCCCCCCCN3CCC(O)CC3)c3c(c(-c4ccc5c(c4)OCO5)c2cc1OC)C(=O)OC3`: the IC50 is > 200 nM in the experiment on A549; > 200 nM with HepG2 [1]; > 200 nM with HeLa; 73 nM in the experiment on HCT-116; > 200 nM with WRL68.

`COc1cc2c(O[C@@H]3OC[C@@H](OC)[C@H](OC)[C@H]3OCCCCCCN3CCN(CCO)CC3)c3c(c(-c4ccc5c(c4)OCO5)c2cc1OC)C(=O)OC3`: the half-maximal inhibitory concentration (IC50) was 19 nM in the experiment on A549; 33 nM with HepG2 [1]; 25 nM in the experiment with HeLa; 23 nM with HCT-116; > 200 nM in the experiment on WRL68.

Regarding `COc1cc2c(O[C@@H]3OC[C@@H](OC)[C@H](OC)[C@H]3OCCCCCCCCN3CCN(CCO)CC3)c3c(c(-c4ccc5c(c4)OCO5)c2cc1OC)C(=O)OC3`, the half-inhibitory concentration (IC50) was 29 nM in the experiment on A549; 25 nM in the experiment on HepG2 [1]; 55 nM in the experiment on HeLa; 27 nM in the experiment with HCT-116; > 200 nM with WRL68.
